Molecular target: T1, AarA (Providencia stuartii, UniProt P46116)
T1 sequence (P46116 1-281): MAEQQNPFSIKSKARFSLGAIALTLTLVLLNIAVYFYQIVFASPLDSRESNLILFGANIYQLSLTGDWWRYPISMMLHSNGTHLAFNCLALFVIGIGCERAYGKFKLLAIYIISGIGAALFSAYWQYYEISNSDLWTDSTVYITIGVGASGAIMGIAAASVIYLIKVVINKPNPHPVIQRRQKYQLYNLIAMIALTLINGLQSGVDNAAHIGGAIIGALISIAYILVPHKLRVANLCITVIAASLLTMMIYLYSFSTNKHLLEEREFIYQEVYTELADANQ
Assay: In vitro fluorescent assay
Format: biochemical
Details: SAR
Procedure, shortened: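 Fluorogenic KSp21 peptide (600 nM) cleaved at 24−25 °C by 100 nM AarA or 37 nM chymotrypsin. Buffer: 25 mM Hepes pH 7.4, 5 mM EDTA, 5% glycerol, 0.5% DDM and 20% DMSO (final). Compound was preincubated with enzyme for 30 min at 25 °C, and the reaction was started with peptide. Stopped after 50−60 min, still in the linear phase, with 1 M phosphoric acid pH 1.5; fluorescence read.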

Row | Structure (SMILES) | inhibitory activity against AarA in the fluorescent assay (in words)
1 | Cc1ccc(S(=O)(=O)N[C@@H](Cc2ccccc2)C(=O)CCl)cc1 [TPCK] | inactive
2 | Cc1ccc(S(=O)(=O)NC(CCCCN)C(=O)CCl)cc1 (centres unmarked) [TLCK] | inactive

Reference: PMC3077804 (ACS Chemical Biology, 2010)
